# According to ChEMBL document CHEMBL3271990, “Ergot alkaloids. New ergolines as selective dopaminergic stimulants” (1978):
# Active and inactive are the calls of the source. The calls are words filed in the database; no cut-off is given here.
# What was measured:
# Rattus norvegicus [1] = experiment: Induction of turning toward intact side in OFA rat model with 6-OH-DA-induced unilateral degeneration of nigrostriatal tract at 1 mg/kg, ip; type: functional, organism-based; parameters: dose 1 mg/kg
# Rattus norvegicus [2] = experiment: Inhibition of serum prolactin in sc dosed rat after 4 hrs by RIA; type: functional
# Summary of the method: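 Serum prolactin measured by RIA 4 h after sc dosing, expressed as NIH-RP. ED50 calculated from dose-response relationships.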
# Rattus norvegicus [3] = experiment: Inhibition of ovum implantation in sc dosed inseminated rat; type: functional
# Summary of the method: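 Inseminated rats dosed sc. ED value for inhibition of ovum implantation.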
# Rattus norvegicus [4] = experiment: Induction of stereotypy in OFA rat at 10 mg/kg, sc measured every 30 mins for 2 hrs followed by every 60 mins for 7 hrs; type: functional, organism-based; parameters: dose 10 mg/kg
# Summary of the method: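 Male OFA rats (180-250 g), housed singly in cylinders with wire-netting floor, acclimatized 30 min before dosing. Behaviour observed every 30 min for 2 h, then every 60 min up to 7 h total. Stereotypy (sniffing, licking, biting) scored on Costall et al. scale; total score per rat over 0-7 h. Six rats per dose.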
# Rattus norvegicus [5] = experiment: Induction of stereotypy in OFA rat at 30 mg/kg, ip measured every 30 mins for 2 hrs followed by every 60 mins for 7 hrs; type: functional, organism-based; parameters: dose 30 mg/kg
# Summary of the method: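 Male OFA rats (180-250 g), each in its own cylinder with a wire-netting floor, acclimatized 30 min, then dosed. Observed every 30 min for 2 h, then every 60 min up to 7 h total. Six rats per dose. Sniffing, licking and biting scored with the Costall et al. system and summed as total activity per rat over 0-7 h.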
Compound,Activity (Rattus norvegicus [1]),ED50 (Rattus norvegicus [2]),ED50 (Rattus norvegicus [3]),Activity (Rattus norvegicus [4]),Activity (Rattus norvegicus [5])
CN1C[C@H](CSc2ccccn2)C=C2c3cccc4[nH]cc(c34)C[C@H]21 [TIOMERGINE],Active,1.47 mg/kg,11.5 mg/kg,,
CN1C[C@H](CC#N)C[C@@H]2c3cccc4[nH]cc(c34)C[C@H]21,Active,0.06 mg/kg,1 mg/kg,,
CN1CCc2cccc3c2[C@H]1Cc1ccc(O)c(O)c1-3,,,,Active,
CN1C[C@@H](CC#N)C[C@@H]2c3cccc4[nH]cc(c34)C[C@H]21 [DELERGOTRILE],Active,0.06 mg/kg,3 mg/kg,,Active
CN1C[C@H](CC#N)C[C@@H]2c3cccc4[nH]c(Cl)c(c34)C[C@H]21 [LERGOTRILE],Active,0.08 mg/kg,2 mg/kg,,Active
CN1C[C@@H](CC#N)C[C@H]2c3cccc4[nH]cc(c34)C[C@H]21,Active,,,,Active
CC(C)C[C@H]1C(=O)N2CCC[C@H]2[C@]2(O)O[C@](NC(=O)[C@@H]3C=C4c5cccc6[nH]c(Br)c(c56)C[C@H]4N(C)C3)(C(C)C)C(=O)N12 [BROMOCRIPTINE],,0.007 mg/kg,0.75 mg/kg,,Active
